One experiment deals with Histone deacetylase 1 (Homo sapiens, UniProt Q13547). The experiment can be described thus: Inhibition of human recombinant HDAC1 using fluorogenic HDAC substrate preincubated for 30 mins followed by substrate addition and measured after 15 mins by fluorogenic assay.
Experiment [1] has as its target T1, Protein deacetylase HDAC6 (Homo sapiens, UniProt Q9UBN7).
T1 sequence (Q9UBN7 whole entry): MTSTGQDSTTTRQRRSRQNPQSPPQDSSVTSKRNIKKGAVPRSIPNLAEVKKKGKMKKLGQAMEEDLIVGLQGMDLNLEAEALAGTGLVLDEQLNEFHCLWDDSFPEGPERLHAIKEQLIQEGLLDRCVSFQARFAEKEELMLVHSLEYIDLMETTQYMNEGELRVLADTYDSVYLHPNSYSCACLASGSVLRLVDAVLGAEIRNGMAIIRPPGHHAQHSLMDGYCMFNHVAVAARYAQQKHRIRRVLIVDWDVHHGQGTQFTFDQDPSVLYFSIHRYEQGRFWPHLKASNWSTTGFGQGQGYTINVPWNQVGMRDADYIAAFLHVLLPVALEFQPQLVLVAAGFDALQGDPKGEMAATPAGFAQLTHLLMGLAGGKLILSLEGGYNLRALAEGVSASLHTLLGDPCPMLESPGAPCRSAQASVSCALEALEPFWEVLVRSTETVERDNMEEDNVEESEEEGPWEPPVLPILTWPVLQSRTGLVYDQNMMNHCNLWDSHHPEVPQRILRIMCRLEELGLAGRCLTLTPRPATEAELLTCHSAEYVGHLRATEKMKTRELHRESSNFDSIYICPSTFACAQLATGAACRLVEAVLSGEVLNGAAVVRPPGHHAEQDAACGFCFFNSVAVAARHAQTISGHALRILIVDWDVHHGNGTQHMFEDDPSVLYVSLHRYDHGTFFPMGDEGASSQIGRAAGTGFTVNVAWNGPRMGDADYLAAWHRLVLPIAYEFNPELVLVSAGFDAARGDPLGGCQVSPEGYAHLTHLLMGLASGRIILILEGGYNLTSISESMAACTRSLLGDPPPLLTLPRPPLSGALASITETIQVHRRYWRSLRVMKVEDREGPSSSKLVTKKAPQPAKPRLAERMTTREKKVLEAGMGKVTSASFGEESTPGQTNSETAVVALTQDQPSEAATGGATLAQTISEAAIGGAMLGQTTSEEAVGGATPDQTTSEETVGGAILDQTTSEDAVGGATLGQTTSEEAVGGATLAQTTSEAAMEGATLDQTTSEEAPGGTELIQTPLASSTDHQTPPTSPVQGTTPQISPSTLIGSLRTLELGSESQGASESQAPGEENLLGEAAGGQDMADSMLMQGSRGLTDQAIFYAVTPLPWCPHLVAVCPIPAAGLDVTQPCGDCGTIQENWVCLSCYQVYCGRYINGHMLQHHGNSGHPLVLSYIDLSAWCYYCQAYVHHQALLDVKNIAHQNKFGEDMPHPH
Description: Inhibition of human recombinant HDAC6 using fluorogenic HDAC substrate 3 preincubated for 30 mins followed by substrate addition and measured after 15 mins by fluorogenic assay.

The target of another experiment is T2, Histone deacetylase 8 (Homo sapiens, UniProt Q9BY41).
T2 sequence (Q9BY41 whole entry): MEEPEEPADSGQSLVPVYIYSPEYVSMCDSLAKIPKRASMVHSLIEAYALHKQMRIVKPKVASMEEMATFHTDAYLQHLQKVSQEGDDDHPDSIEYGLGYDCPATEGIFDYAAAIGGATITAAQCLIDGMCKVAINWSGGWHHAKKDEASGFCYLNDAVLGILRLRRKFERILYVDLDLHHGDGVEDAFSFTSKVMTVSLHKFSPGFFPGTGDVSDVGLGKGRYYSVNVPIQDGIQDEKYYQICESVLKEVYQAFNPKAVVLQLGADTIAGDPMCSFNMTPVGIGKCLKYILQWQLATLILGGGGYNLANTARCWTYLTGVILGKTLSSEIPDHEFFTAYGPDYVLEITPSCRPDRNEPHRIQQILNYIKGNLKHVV
Description: Inhibition of human recombinant HDAC8 using fluorogenic HDAC substrate class 2A preincubated for 30 mins followed by substrate addition and measured after 15 mins by fluorogenic assay.

For the next experiment, the system named is A549. Description: cells. To be noted: Homo sapiens, A549, 72 h. It is filed as functional, cell-based.
In another experiment the test system is MCF7. Description: cells. The format is functional, cell-based. Conditions: Homo sapiens, MCF7, 72 h.
Experiment [2] concerns MDA-MB-231. Description: cells. It is filed as functional, cell-based. Conditions: Homo sapiens, MDA-MB-231, 72 h.
Experiment [3] has as its system MDA-MB-231. Description: Cell cycle arrest in human MDA-MB-231 cells assessed as accumulation of cells at G2 phase at 15 uM incubated for 48 hrs RNase/PI staining based flow cytometry assay. It is filed as functional. In a few lines:
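MDA-MB-231 cells, 5*10⁶ per 10 cm plate, were grown in DMEM for 24 h and then dosed for 48 h from DMSO stocks (final DMSO 0.1%; DMSO as control). Cells were trypsinized, washed twice in cold PBS and fixed in 70% ethanol overnight at -20°C. They were treated with 200 ug/mL RNase for 30 min, stained with 50 ug/mL PI at RT for 30 min, and DNA content was read by flow cytometry.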

The next experiment deals with Vero. The experiment can be described thus: cells. Conditions: Chlorocebus sabaeus, 72 h.

Activity calls are given as the source filed them. The calls are words filed in the database; no cut-off is given here.

Sequence of Histone deacetylase 1 (Q13547 whole entry): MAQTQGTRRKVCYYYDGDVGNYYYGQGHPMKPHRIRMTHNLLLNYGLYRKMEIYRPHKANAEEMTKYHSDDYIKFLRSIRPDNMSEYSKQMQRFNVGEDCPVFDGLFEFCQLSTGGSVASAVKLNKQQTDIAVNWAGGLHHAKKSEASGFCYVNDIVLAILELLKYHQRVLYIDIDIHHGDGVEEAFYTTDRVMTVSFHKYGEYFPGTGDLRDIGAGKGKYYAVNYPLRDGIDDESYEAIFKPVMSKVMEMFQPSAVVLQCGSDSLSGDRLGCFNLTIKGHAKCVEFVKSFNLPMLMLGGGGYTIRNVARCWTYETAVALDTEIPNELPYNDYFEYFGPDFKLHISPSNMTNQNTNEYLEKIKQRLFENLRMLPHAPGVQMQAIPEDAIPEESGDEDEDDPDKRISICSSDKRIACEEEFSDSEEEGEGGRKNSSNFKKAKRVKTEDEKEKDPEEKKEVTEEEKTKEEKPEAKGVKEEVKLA

Consider `CCc1nc(N)nc(N)c1-c1ccc(-c2cn(CCCCCCC(=O)NO)nn2)cc1`, for which the concentration for half-maximal inhibition (IC50) turned out to be 0.045 µM at Histone deacetylase 1; 0.017 µM in experiment [1]; 0.78 µM on Histone deacetylase 8; 65.5 µM in the experiment with A549; 57.3 µM in the experiment on MCF7; 12.2 µM with MDA-MB-231 [2]. In addition, 40.2 µM corresponded to half-maximal inhibition in the experiment with Vero (IC50). For the same compound, in the experiment on MDA-MB-231 [3], the outcome was Active.

`CCc1nc(N)nc(N)c1-c1ccc(-c2cn(CCCCCC(=O)NO)nn2)cc1`: the IC50 on Histone deacetylase 1 stood at 0.26 µM; in experiment [1], 0.046 µM; on Histone deacetylase 8, 2.8 µM; in the experiment with MDA-MB-231 [2], 38.4 µM.

As to `CCc1nc(N)nc(N)c1-c1ccc(-c2ccc(/C=C/C(=O)NO)cc2)cc1`, the concentration for half-maximal inhibition (IC50) on Histone deacetylase 1 is 3.7 µM; in experiment [1] it was 0.073 µM; in the experiment with A549 it was 10 µM; in the experiment with MCF7 it was 9.3 µM; in the experiment on MDA-MB-231 [2], 5.43 µM; in the experiment on Vero, 6.9 µM.

As to `CCOC(=O)CCCCCCCn1cc(-c2ccc(-c3c(N)nc(N)nc3CC)cc2)nn1`, the IC50 worked out at 114 µM with A549, 96.6 µM in the experiment on MCF7, 94.9 µM with MDA-MB-231 [2] and 113 µM in the experiment on Vero.

Broadly, the IC50 is the concentration needed to halve the response being measured.
